Test results: ChEMBL document CHEMBL2169744, “Discovery and optimization of potent and selective imidazopyridine and imidazopyridazine mTOR inhibitors” (Bioorg Med Chem Lett, 2012); call rule not given here
Converted amounts (≈) assume the structure as drawn.

Experiments:
[1] = Volume of distribution at steady state in rat at 0.5 mg/kg, iv; format: ADME, organism-based; parameters: dose 0.5 mg/kg, route intravenous; conditions: in vivo, read-out: Vdss
[2] = Solubility of the compound in simulated intestinal fluid; format: physicochemical
[3] = molecular target: Phosphatidylinositol 4,5-bisphosphate 3-kinase catalytic subunit alpha isoform (Homo sapiens, UniProt P42336); experiment: Inhibition of PI3Kalpha by AlphaScreen assay
Sequence of Phosphatidylinositol 4,5-bisphosphate 3-kinase catalytic subunit alpha isoform (P42336 whole entry, canonical isoform): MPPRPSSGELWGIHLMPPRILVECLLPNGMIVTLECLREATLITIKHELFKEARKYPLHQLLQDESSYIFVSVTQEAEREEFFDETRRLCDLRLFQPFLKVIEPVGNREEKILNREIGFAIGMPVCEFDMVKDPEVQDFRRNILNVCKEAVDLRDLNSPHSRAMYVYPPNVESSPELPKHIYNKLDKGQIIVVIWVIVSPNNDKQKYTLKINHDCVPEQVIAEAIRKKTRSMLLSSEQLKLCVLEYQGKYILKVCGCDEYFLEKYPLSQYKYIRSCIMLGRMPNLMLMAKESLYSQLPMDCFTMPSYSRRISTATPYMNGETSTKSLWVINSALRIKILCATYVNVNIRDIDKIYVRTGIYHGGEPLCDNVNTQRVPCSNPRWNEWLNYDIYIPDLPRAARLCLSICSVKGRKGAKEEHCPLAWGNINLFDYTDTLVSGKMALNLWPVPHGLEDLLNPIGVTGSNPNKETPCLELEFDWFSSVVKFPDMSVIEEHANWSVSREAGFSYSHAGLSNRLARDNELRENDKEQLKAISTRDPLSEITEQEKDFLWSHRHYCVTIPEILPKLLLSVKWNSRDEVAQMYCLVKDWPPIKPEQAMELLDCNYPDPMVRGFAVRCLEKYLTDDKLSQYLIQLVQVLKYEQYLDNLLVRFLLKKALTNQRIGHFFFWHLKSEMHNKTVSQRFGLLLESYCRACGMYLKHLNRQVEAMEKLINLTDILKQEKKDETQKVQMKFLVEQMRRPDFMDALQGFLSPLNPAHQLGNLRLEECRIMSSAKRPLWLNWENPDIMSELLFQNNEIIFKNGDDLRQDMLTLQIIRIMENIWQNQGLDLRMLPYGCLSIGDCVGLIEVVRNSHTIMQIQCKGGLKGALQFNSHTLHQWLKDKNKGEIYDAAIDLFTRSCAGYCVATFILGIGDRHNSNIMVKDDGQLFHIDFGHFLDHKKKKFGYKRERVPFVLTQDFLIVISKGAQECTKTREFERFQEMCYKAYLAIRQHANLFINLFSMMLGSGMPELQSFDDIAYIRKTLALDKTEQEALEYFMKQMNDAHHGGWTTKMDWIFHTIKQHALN

[4] = molecular target: Serine/threonine-protein kinase mTOR (Homo sapiens, UniProt P42345); experiment: Inhibition of mTOR by LanthaScreen assay
[5] = Half life in rat at 0.5 mg/kg, iv; format: ADME, organism-based; parameters: dose 0.5 mg/kg, route intravenous; conditions: in vivo
[6] = Inhibition of mTORC1-mediated 4EBP1-phosphorylation in human U87 cells; format: cell-based, U-87MG ATCC
[7] = (§1) Clearance in rat at 0.5 mg/kg, iv; format: ADME, organism-based; parameters: dose 0.5 mg/kg, route intravenous; conditions: in vivo
[8] = (§2) AUC in rat at 0.5 mg/kg, iv; format: ADME, organism-based, Plasma; parameters: dose 0.5 mg/kg, route intravenous; conditions: plasma
[9] = Oral bioavailability in rat at 5 mg/kg; format: ADME, organism-based; conditions: in vivo
How it was run: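 Rat oral PK at 5.0 mpk in 1% Tween 80, 2% HPMC, 97% H2O, pH 2.2 (methanesulfonic acid).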

[10] = Plasma protein binding in rat at 5 mg/kg, po; format: ADME, organism-based; parameters: dose 5 mg/kg, route oral; conditions: read-out: PPB (converted)
[11] = Clearance in rat at 1 mg/kg, iv; format: ADME, organism-based; parameters: dose 1 mg/kg, route intravenous; conditions: in vivo
[12] = Inhibition of mTORC2-mediated AKT Ser473-phosphorylation in human U87 cells; format: cell-based, U-87MG ATCC; conditions: U-87 MG
How it was run: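 Cell assay in U87 cells measuring pAKT (S473), n ≥ 2.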

[13] = Oral bioavailability in rat at 4 mg/kg; format: ADME, organism-based; conditions: in vivo
Rattus norvegicus [14] = species on record: Rattus norvegicus; experiment: Unbound clearance in rat; format: ADME, organism-based; conditions: in vivo
Rattus norvegicus [15] = experiment: as §2; format: ADME, organism-based, Plasma; parameters: dose 0.5 mg/kg, route intravenous; conditions: in vivo
Rattus norvegicus [16] = experiment: as §1; format: ADME, organism-based; parameters: dose 0.5 mg/kg, route intravenous; conditions: in vivo
[17] = Apparent permeability from apical to basal side of pig LLC-PK1 cells; format: ADME, cell-based, Sus scrofa
[18] = Solubility of the compound in 0.01 N HCl; format: physicochemical; conditions: buffer
[19] = Apparent permeability from basal to apical side of pig LLC-PK1 cells; format: ADME, cell-based, Sus scrofa
[20] = Inhibition of mTORC1-mediated pS6 Ser240/244-phosphorylation in human U87MG cells; format: cell-based, U-87MG ATCC; conditions: U-87 MG
How it was run: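 Cell assay in U87MG cells measuring phosphorylation of the mTOR substrate S6 (S240/244), n ≥ 2.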

[21] = Oral bioavailability in rat at 1 mg/kg; format: ADME, organism-based; conditions: in vivo
[22] = Solubility of the compound in phosphate buffered saline; format: physicochemical
[23] = Efflux ratio of apparent permeability from basal to apical to apical to basal side of pig LLC-PK1 cells; format: ADME, cell-based, Sus scrofa
[24] = Oral bioavailability in rat at 2 mg/kg; format: ADME, organism-based; conditions: in vivo
[25] = Clearance in rat at 0.3 mg/kg, iv; format: ADME, organism-based; parameters: dose 0.3 mg/kg, route intravenous; conditions: in vivo
How it was run: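 Rat IV pharmacokinetics at 0.3 mpk, formulation 100% DMSO.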

[26] = Homo sapiens, U-87 MG, read-out: IC50

SMILES | Vd [1] [L/kg] | solubility [2] [µg/mL] | IC50 [3] [nM] | IC50 [4] [nM] | half-life [5] [min] | IC50 [6, 26] [nM] | clearance [7] [mL/min/kg] | clearance [11] [mL/min/kg] | IC50 [12] [nM] | further results
Cc1nccc(-c2c(Nc3ccn[nH]3)nc3cccnn23)n1 | 0.62 | 14 (≈ 47.9 µM) | 3020 | 141 | 13.8 | 2170 | 31.7 | – | – | –
CC(=O)Nc1cc(-c2c(Nc3cc[nH]n3)nc3ccccn23)nc(C)n1 | 1.2 | – | 112 | 9 | 31.2 | 60 | 38.3 | – | – | AUC [8]: 0.6 µM·h
Cc1nc(N)nc(-c2c(Nc3ccn[nH]3)nc3ccc(-c4cnn(C5CC5)c4)cn23)n1 | – | – | 144 | 2 | – | 58 | – | 33.3 | 8 | –
Cc1nc(N)nc(-c2c(Nc3cc[nH]n3)nc3ccc(-c4cnccc4C)cn23)n1 | – | – | 73 | 2 | – | 49 | – | 33.3 | 13 | –
Cc1nc(N)nc(-c2c(Nc3ccn[nH]3)nc3ccc(-c4cncnc4C)cn23)n1 | – | – | 68 | 3 | – | 57 | – | 33.3 | 6 | –
Cc1nc(N)nc(-c2c(Nc3cc[nH]n3)nc3ccc(-c4ccncc4)cn23)n1 | – | – | 306 | 6 | – | 326 | – | 33.3 | 26 | –
Cc1cc(-c2ccc3nc(Nc4cc[nH]n4)c(-c4nc(C)nc(N)n4)n3c2)ccn1 | – | – | 239 | 4 | – | 222 | – | 33.3 | 23 | –
CC(=O)Nc1cc(-c2c(Nc3ccn(C)n3)nc3ccccn23)nc(C)n1 | 0.6 | – | 4580 | 67 | 39.6 | 940 | 10 | – | – | CL free (Rattus norvegicus [14]): 180 mL/min/kg; AUC [8]: 2.3 µM·h; bioavailability [9]: 4%; fraction unbound [10]: 0.056
Cc1nc(N)nc(-c2c(Nc3cc[nH]n3)nc3ccc(-c4ccccc4C)cn23)n1 | – | – | 393 | 21 | – | 652 | – | 33.3 | 54 | –
CC(=O)Nc1cc(-c2c(Nc3ccn(C)n3)nc3ccc(-c4cnco4)cn23)nc(C)n1 | 4.1 | – | 3170 | 20 | 42 | 347 | 117 | – | – | AUC [8]: 0.2 µM·h; bioavailability [9]: 3%
CC(=O)Nc1cc(-c2c(Nc3ccn(C)n3)nc3cccnn23)nc(C)n1 | 0.8 | – | 1660 | 55 | 23.4 | 1230 | 18.3 | – | – | CL free (Rattus norvegicus [14]): 555 mL/min/kg; AUC [8]: 1.3 µM·h; bioavailability [9]: 34%; fraction unbound [10]: 0.033
Cc1nc(N)nc(-c2c(Nc3cc[nH]n3)nc3ccc(-c4cccnc4)cn23)n1 | – | – | 119 | 3 | – | 101 | – | 33.3 | 12 | –
CNc1cc(-c2c(Nc3cc[nH]n3)nc3cccnn23)nc(C)n1 | 1.3 | 7 (≈ 21.8 µM) | 1140 | 63 | 15.6 | 706 | 80 | – | – | bioavailability [9]: 29%
Cc1nc(Nc2cnn(C3CCOC3)c2)cc(-c2c(Nc3ccn[nH]3)nc3cccnn23)n1 (stereo not drawn) | 3.2 | > 200 | 105 | 36 | 21.6 | 146 | 100 | – | – | –
Cc1nc(Nc2cnccn2)cc(-c2c(Nc3ccn[nH]3)nc3cccnn23)n1 | 2.5 | – | 122 | 6 | 25.2 | 66 | 96.7 | – | – | –
COc1cnnc(Nc2cc(-c3c(Nc4cc[nH]n4)nc4cccnn34)nc(C)n2)c1 | 9.1 | 175 (≈ 421 µM) | 54 | 3 | 70.8 | 85 | 103 | – | – | –
Cc1nc(N)nc(-n2c(Nc3ccn[nH]3)nc3ccccc32)n1 | – | 8.4 (≈ 27.3 µM) | – | 23 | – | – | – | – | – | Papp A→B [17]: 20.3 ×10⁻⁶ cm/s; solubility [18]: 3.7 µg/mL (≈ 12 µM); Papp B→A [19]: 35.4 ×10⁻⁶ cm/s; IC50 [20]: 166 nM; bioavailability [21]: 6%; solubility [22]: 8.4 µg/mL (≈ 27.3 µM); efflux ratio [23]: 1.7
Cc1nc(N)nc(-c2c(Nc3cc[nH]n3)nc3ccc(-c4cccnc4C)cn23)n1 | – | – | 120 | 3 | – | 41 | – | 33.3 | 10 | –
Cc1nc(N)cc(-c2c(Nc3cc[nH]n3)nc3cccnn23)n1 | 2 | 150 (≈ 488 µM) | 763 | 13 | 51 | 210 | 38.3 | – | – | CL free (Rattus norvegicus [14]): 435 mL/min/kg; AUC [8]: 1 µM·h; bioavailability [9]: 100%; fraction unbound [10]: 0.088
Cc1nc(N)nc(-c2c(Nc3ccn(C)n3)nc3ccc(-c4cncnc4)cn23)n1 | 1 | 1 (≈ 2.5 µM) | 635 | 76 | 15.6 | – | 41.7 | – | – | IC50 ([6]; u-87mg atcc): Not Active

Second part, led by results:

Vd [1] [L/kg] | solubility [2] [µg/mL] | IC50 [3] [nM] | IC50 [4] [nM] | half-life [5] [min] | IC50 [6, 26] [nM] | clearance [7] [mL/min/kg] | clearance [11] [mL/min/kg] | IC50 [12] [nM] | SMILES | further results
2.1 | – | > 125000 | 16 | 258 | 694 | 8.33 | – | – | CC(=O)Nc1cc(-c2c(Nc3ccn(C)n3)nc3ccc(-c4cnn(C(C)C)c4)cn23)nc(C)n1 | AUC [8]: 1.8 µM·h; bioavailability [9]: 8%; fraction unbound [10]: 0.004
– | – | 648 | 15 | – | 67 | – | 33.3 | 64 | Cc1nc(N)nc(-c2c(Nc3cc[nH]n3)nc3ccc(-c4ccccc4F)cn23)n1 | –
– | – | 463 | 5 | – | 276 | – | 33.3 | 23 | Cc1nc(N)nc(-c2c(Nc3ccn[nH]3)nc3ccc(-c4cncn4C)cn23)n1 | –
3.9 | 98 (≈ 208 µM) | 256 | 35 | 95.4 | 309 | 41.7 | – | – | Cc1nc(Nc2ccc(N3CCOCC3)nn2)cc(-c2c(Nc3ccn[nH]3)nc3cccnn23)n1 | bioavailability [13]: 7%
– | – | 268 | 39 | – | 510 | – | 33.3 | 138 | COc1ncccc1-c1ccc2nc(Nc3ccn[nH]3)c(-c3nc(C)nc(N)n3)n2c1 | –
– | – | 654 | 27 | – | 912 | – | 33.3 | 73 | Cc1nc(N)nc(-c2c(Nc3ccn[nH]3)nc3ccc(-c4cccc(F)c4)cn23)n1 | –
6.3 | 200 (≈ 572 µM) | 47 | 3 | 49.2 | 45 | 43.3 | – | – | CC(=O)Nc1cc(-c2c(Nc3cc[nH]n3)nc3cccnn23)nc(C)n1 | AUC [8]: 0.6 µM·h; bioavailability [9]: 46%; fraction unbound [10]: 0.056
– | 1 (≈ 2.6 µM) | 1140 | 147 | – | 6390 | – | – | – | Cc1nc(Nc2cccnc2)cc(-c2c(Nc3ccn[nH]3)nc3cccnn23)n1 | –
– | – | 173 | 24 | – | 276 | – | – | – | Cc1nc(Nc2cccnn2)cc(-c2c(Nc3ccn[nH]3)nc3cccnn23)n1 | –
– | – | 177 | 3 | – | 72 | – | 33.3 | 7 | Cc1cc(-c2ccc3nc(Nc4cc[nH]n4)c(-c4nc(C)nc(N)n4)n3c2)on1 | –
1.7 | – | 4290 | 15 | 168 | 230 | – | – | – | CC(=O)Nc1cc(-c2c(Nc3ccn(C)n3)nc3ccc(-c4cccnc4C)cn23)nc(C)n1 | AUC (Rattus norvegicus [15]): 7.6 µM·h; bioavailability [9]: 38%; CL (Rattus norvegicus [16]): 10 mL/min/kg; fraction unbound [10]: 0.025
– | – | 96 | – | – | 115 | – | 33.3 | 29 | CC(=O)Nc1cccc(-c2ccc3nc(Nc4cc[nH]n4)c(-c4nc(C)nc(N)n4)n3c2)c1 | –
1.2 | 162 (≈ 529 µM) | 5840 | 65 | 15 | 507 | – | – | – | Cc1nc(N)cc(-c2c(Nc3cc[nH]n3)nc3ccccn23)n1 | bioavailability [24]: 2%; clearance [25]: 68.3 mL/min/kg; CL free (Rattus norvegicus [14]): 515 mL/min/kg
– | – | 85 | 2 | – | 93 | – | 33.3 | 5 | Cc1nc(N)nc(-c2c(Nc3cc[nH]n3)nc3ccc(-c4cncnc4)cn23)n1 | –
